Source: ChEMBL document CHEMBL1944571, “A bright approach to the immunoproteasome: development of LMP2/β1i-specific imaging probes” (Bioorg Med Chem, 2012)
Activity calls are given as the source filed them. The calls are words filed in the database; no cut-off is given here.

Tests used:
[1] = target: T1, Proteasome subunit beta type-6 (Mus musculus) (UniProt Q60692); assay: Binding affinity to LMPY/beta1 in mouse EL4 cells at 10 uM after 1.5 hrs by Western blotting; assay type: cell-based
T1 sequence (whole entry): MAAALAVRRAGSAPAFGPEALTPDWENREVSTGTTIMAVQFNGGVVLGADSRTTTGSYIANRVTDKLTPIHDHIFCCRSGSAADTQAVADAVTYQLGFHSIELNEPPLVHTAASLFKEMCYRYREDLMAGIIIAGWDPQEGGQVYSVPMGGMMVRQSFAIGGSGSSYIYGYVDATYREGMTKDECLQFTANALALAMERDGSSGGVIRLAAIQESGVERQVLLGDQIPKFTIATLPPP
Procedure, shortened: (§1)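 EL4 or PC-3 cells were exposed for 1.5 h to compound, DMSO vehicle, or 1 μM epoxomicin as positive control. Cells were washed in HBSS, lysed on ice for 1 h in non-denaturing NP-40/Triton buffer, and equal protein was resolved on 12% SDS-PAGE and blotted to PVDF. Blots were probed with subunit-specific antibodies and read by ECL. An upward band shift versus DMSO was scored as covalent modification.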

[2] = target: T2, Proteasome subunit beta type-8 (Homo sapiens) (UniProt P28062); assay: Binding affinity to LMP7/beta5i in human PC3 cells at 10 to 20 uM after 1.5 hrs by Western blotting; assay type: cell-based; conditions: PC-3; procedure, shortened: as §1
T2 sequence (whole entry): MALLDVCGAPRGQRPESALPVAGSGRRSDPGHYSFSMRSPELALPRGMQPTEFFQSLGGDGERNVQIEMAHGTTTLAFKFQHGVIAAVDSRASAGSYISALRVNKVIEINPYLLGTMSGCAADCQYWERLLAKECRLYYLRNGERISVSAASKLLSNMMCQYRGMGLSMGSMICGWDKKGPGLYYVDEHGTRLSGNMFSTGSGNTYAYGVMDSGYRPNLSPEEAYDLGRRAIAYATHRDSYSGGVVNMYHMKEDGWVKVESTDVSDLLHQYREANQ

[3] = target: T3, Proteasome subunit beta type-9 (Mus musculus) (UniProt P28076); assay: Binding affinity to LMP2/beta1i in mouse EL4 cells at 5 uM after 1.5 hrs by Western blotting; assay type: cell-based; procedure, shortened: as §1
T3 sequence (whole entry): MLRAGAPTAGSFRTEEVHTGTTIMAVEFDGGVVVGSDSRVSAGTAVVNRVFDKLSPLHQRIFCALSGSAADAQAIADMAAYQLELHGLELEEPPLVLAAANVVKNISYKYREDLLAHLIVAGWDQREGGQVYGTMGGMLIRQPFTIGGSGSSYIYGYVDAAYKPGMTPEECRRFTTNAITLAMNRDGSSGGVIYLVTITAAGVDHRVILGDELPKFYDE

[4] = target: T3, Proteasome subunit beta type-9 (Mus musculus); assay: Binding affinity to LMP2/beta1i in mouse EL4 cells at 1 uM after 1.5 hrs by Western blotting; assay type: cell-based; procedure, shortened: as §1
[5] = target: T3, Proteasome subunit beta type-9 (Mus musculus); assay: Binding affinity to LMP2/beta1i in mouse EL4 cells at 10 uM after 1.5 hrs by Western blotting; assay type: cell-based; procedure, shortened: as §1
[6] = target: T4, Proteasome Macropain subunit MB1 (Homo sapiens) (UniProt P28074); assay: Binding affinity to LMPX/[…] in human PC3 cells at 10 to 20 uM after 1.5 hrs by Western blotting; assay type: cell-based; conditions: PC-3; procedure, shortened: as §1
T4 sequence (whole entry): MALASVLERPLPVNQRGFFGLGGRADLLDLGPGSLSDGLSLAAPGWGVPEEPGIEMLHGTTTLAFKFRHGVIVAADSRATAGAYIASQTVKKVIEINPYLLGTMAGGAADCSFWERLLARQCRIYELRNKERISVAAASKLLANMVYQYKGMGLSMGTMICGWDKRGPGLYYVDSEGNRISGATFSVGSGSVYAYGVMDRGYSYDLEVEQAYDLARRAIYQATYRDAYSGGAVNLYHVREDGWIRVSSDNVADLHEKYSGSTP

[7] = target: T5, Proteasome subunit beta type-5 (Mus musculus) (UniProt O55234); assay: Binding affinity to LMPX/[…] in mouse EL4 cells at 10 uM after 1.5 hrs by Western blotting; assay type: cell-based; procedure, shortened: as §1
T5 sequence (whole entry): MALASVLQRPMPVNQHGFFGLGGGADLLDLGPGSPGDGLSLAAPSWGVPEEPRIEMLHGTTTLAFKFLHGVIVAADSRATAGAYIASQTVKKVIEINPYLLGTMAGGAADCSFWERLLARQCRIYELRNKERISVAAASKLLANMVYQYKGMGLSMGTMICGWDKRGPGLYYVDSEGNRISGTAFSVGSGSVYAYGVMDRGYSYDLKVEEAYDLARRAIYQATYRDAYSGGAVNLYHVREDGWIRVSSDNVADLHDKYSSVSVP

[8] = target: T6, Proteasome subunit beta type-6 (Homo sapiens) (UniProt P28072); assay: Binding affinity to LMPY/beta1 in human PC3 cells at 10 to 20 uM after 1.5 hrs by Western blotting; assay type: cell-based; conditions: PC-3; procedure, shortened: as §1
T6 sequence (whole entry): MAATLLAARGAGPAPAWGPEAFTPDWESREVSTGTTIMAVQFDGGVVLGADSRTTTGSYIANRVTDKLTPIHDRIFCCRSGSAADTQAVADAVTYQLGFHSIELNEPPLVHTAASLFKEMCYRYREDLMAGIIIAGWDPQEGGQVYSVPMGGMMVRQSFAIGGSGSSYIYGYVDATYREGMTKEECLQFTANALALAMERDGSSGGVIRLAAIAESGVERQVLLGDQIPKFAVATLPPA

[9] = target: T7, Proteasome subunit beta type-8 (Mus musculus) (UniProt P28063); assay: Binding affinity to LMP7/beta5i in mouse EL4 cells at 10 uM after 1.5 hrs by Western blotting; assay type: cell-based; procedure, shortened: as §1
T7 sequence (whole entry): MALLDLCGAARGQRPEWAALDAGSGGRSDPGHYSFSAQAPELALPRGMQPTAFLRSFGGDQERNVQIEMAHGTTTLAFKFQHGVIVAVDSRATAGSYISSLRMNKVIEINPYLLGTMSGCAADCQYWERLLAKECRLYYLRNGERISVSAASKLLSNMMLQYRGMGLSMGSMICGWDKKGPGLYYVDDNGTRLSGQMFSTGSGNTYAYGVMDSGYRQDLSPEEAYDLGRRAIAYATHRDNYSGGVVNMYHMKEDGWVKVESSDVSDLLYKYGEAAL

[10] = target: T8, Proteasome subunit beta type-9 (Homo sapiens) (UniProt P28065); assay: Binding affinity to LMP2/beta1i in human PC3 cells at 10 to 80 uM after 1.5 hrs by Western blotting; assay type: cell-based; conditions: PC-3; procedure, shortened: as §1
T8 sequence (whole entry): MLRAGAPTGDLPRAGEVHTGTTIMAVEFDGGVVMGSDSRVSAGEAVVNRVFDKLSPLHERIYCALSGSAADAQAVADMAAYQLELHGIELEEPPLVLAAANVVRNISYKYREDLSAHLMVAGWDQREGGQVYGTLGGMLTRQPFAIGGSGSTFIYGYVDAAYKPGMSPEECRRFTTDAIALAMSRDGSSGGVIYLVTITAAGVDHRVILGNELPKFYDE

[11] = target: T8, Proteasome subunit beta type-9 (Homo sapiens); assay: Binding affinity to LMP2/beta1i in human PC3 cells after 4 hrs using typhoon imaging by gel fluorescence assay; assay type: cell-based; conditions: PC-3
Procedure, shortened: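 PC-3 cells were treated with probe or DMSO vehicle for 4 h, with an epoxomicin control. Cells were washed in HBSS and lysed on ice for 1 h in NP-40/Triton X-100 buffer with protease inhibitors. Equal protein was run on 12% SDS-PAGE after denaturing at 100°C, and gels were scanned for fluorescence (λex 635 nm, λem 665 nm).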

[12] = target: T8, Proteasome subunit beta type-9 (Homo sapiens); assay: Binding affinity to LMP2/beta1i in human PC3 cells at 30 uM after 4 hrs by fluorescence microscopy analysis in presence of UK101-Lys-Cbz treated 1.5 hrs before compound treatment; assay type: cell-based; conditions: PC-3
[13] = target: T8, Proteasome subunit beta type-9 (Homo sapiens); assay: Binding affinity to LMP2/beta1i in human PC3 cells at 30 uM after 4 hrs by gel-fluorescence assay in presence of UK101-Lys-Cbz treated 1.5 hrs before compound treatment; assay type: cell-based; conditions: PC-3
Procedure, shortened: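 PC-3 cells were pretreated for 1.5 h with DMSO or 20 μM competitor, then incubated with 30 μM fluorescent probe for a further 4 h. Lysates were resolved by SDS-PAGE, and gels were imaged for in-gel fluorescence (λex 635 nm, λem 665 nm).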

[14] = target: T8, Proteasome subunit beta type-9 (Homo sapiens); assay: Binding affinity to LMP2/beta1i in human PC3 cells at 30 uM after 4 hrs by gel-fluorescence assay in presence of UK101 treated 1.5 hrs before compound treatment; assay type: cell-based; conditions: PC-3
Procedure, shortened: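 PC-3 cells were pretreated for 1.5 h with DMSO or 1 μM competitor, then given 30 μM fluorescent probe for a further 4 h. Cells were washed, lysed, resolved by SDS-PAGE, and gels were imaged for in-gel fluorescence (λex 635 nm, λem 665 nm).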

[15] = target: T8, Proteasome subunit beta type-9 (Homo sapiens); assay: Binding affinity to LMP2/beta1i in human PC3 cells at 15 uM after 4 hrs by fluorescence microscopy analysis in presence of UK101 treated 1.5 hrs before compound treatment; conditions: PC-3
[16] = target: T8, Proteasome subunit beta type-9 (Homo sapiens); assay: Effect on LMP2/beta1i cellular distribution in human PC3 cells after 4 hrs by fluorescence microscopy analysis in presence of UK101 treated 1.5 hrs before compound treatment; assay type: cell-based; conditions: PC-3
Procedure, shortened: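 PC-3 cells were grown on coverslips for 24–48 h, pretreated for 1.5 h with DMSO or 5 μM competitor, then given 15 μM probe for 4 h. Cells were washed, fixed in 4% paraformaldehyde, permeabilized with 0.2% Triton, and blocked. Where indicated, cells were stained with anti-LMP2 antibody, mounted with DAPI, and imaged by fluorescence microscopy, with intensity normalized to control.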

Row | Structure (SMILES) | Activity [1] | Activity [2] | Activity [3] | Activity [4] | Activity [5] | Activity [6] | Activity [7] | Activity [8] | Activity [9] | Activity [10] | Activity [11] | Activity [12] | Activity [13] | Activity [14] | Activity [15] | Activity [16]
1 | CCCCCCC(=O)N[C@@H](CCCCNC(=O)OCc1ccccc1)C(=O)N[C@@H](CC(C)C)C(=O)[C@@]1(CO[Si](C)(C)C(C)(C)C)CO1 | inactive | inactive | Active | inactive | Active | inactive | inactive | inactive | inactive | Active |  |  |  |  |  | 
2 | CCCCCCC(=O)N[C@@H](CCCCNC(=O)CCCCCNC(=O)COc1ccc(/C=C/c2ccc3n2[B-](F)(F)[N+]2=C(c4ccc[nH]4)C=CC2=C3)cc1)C(=O)N[C@@H](CC(C)C)C(=O)[C@@]1(CO[Si](C)(C)C(C)(C)C)CO1 |  |  |  |  |  |  |  |  |  |  | Active | inactive | inactive | inactive | inactive | inactive
